# Reference: ChEMBL document CHEMBL3085638, “Synthesis of novel ciprofloxacin analogues and evaluation of their anti-proliferative effect on human cancer cell lines” (2013)
# Active and inactive are the calls of the source. The rule behind the calls is not given here.
# Legend:
# CCRF-CEM [1] = test: Antiproliferative activity against human CCRF-CEM cells assessed as cell viability at 50 uM after 96 hrs by CellTiter assay relative to DMSO control; type: functional; conditions: read-out: Activity
# CCRF-CEM [2] = test: Antiproliferative activity against human CCRF-CEM cells assessed as cell viability at 50 uM after 48 hrs by CellTiter assay relative to DMSO control; type: functional; conditions: read-out: Activity
# CCRF-CEM [3] = test: Antiproliferative activity against human CCRF-CEM cells assessed as cell viability at 50 uM after 24 hrs by CellTiter assay relative to DMSO control; type: functional; conditions: read-out: Activity
# HCT-116 [4] = test: Antiproliferative activity against human HCT116 cells assessed as cell viability at 50 uM after 72 hrs by CellTiter assay relative to DMSO control; type: functional; conditions: HCT-116, 72 h, read-out: Activity
# Summary of the method: (§1)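 ATCC-derived cells kept in EMEM with 10% FBS and 1% penicillin/streptomycin at 37 °C under 5% CO2. At 75–80% confluency, 5000 cells/well were seeded, then after 72 h exposed to 50 µM compound in triplicate for 72 h. CellTiter 96 AQueous One reagent was added for 1 h at 37 °C and formazan A490 read, with cell-free medium plus reagent as blank. Results are % of untreated control.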
# CCRF-CEM [5] = test: Antiproliferative activity against human CCRF-CEM cells assessed as cell viability at 50 uM after 72 hrs by CellTiter assay relative to DMSO control; type: functional; conditions: read-out: Activity; summary of the method: as §1
# CCRF-CEM [6] = test: Antiproliferative activity against human CCRF-CEM cells assessed as cell viability at 50 uM by CellTiter assay relative to DMSO control; type: functional, cell-based
# MDA-MB-468 [7] = test: Antiproliferative activity against human MDA-MB-468 cells assessed as cell viability at 50 uM after 72 hrs by CellTiter assay relative to DMSO control; type: functional; conditions: MDA-MB-468, 72 h, read-out: Activity; summary of the method: as §1
# HCT-116 [8] = test: Antiproliferative activity against human HCT116 cells assessed as cell viability at 10 uM after 72 hrs by CellTiter assay; type: functional, cell-based
# Summary of the method: (§2)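 Doxorubicin was the positive control at 10 µM. ATCC cells were grown in EMEM with 10% FBS and 1% penicillin/streptomycin at 37 °C under 5% CO2, seeded at 5000 cells/well, and treated 72 h after seeding for a 72 h exposure. Viability was read by CellTiter 96 AQueous One reagent (1 h, 37 °C) as A490, minus a cell-free blank, and expressed as % of untreated control.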
# CCRF-CEM [9] = test: Antiproliferative activity against human CCRF-CEM cells assessed as cell viability at 10 uM after 72 hrs by CellTiter assay; type: functional, cell-based; summary of the method: as §2
# MDA-MB-468 [10] = test: Antiproliferative activity against human MDA-MB-468 cells assessed as cell viability at 10 uM after 72 hrs by CellTiter assay; type: functional, cell-based; summary of the method: as §2
smiles,measurement,setting,value
O=C(O)c1cn(C2CC2)c2cc(N3CCN(C(=O)CN4CCN(C(c5ccc(F)cc5)c5ccc(F)cc5)CC4)CC3)c(F)cc2c1=O,viability at 50 µM,CCRF-CEM [1],43%
same,viability at 50 µM,CCRF-CEM [2],27%
same,viability at 50 µM,CCRF-CEM [3],19%
same,viability at 50 µM,HCT-116 [4],35%
same,viability at 50 µM,CCRF-CEM [5],38%
same,Activity,CCRF-CEM [6]; TDE = time-dependent effect,tde
same,viability at 50 µM,MDA-MB-468 [7],35%
O=C(O)c1cn(C2CC2)c2cc(N3CCNCC3)c(F)cc2c1=O,Activity,CCRF-CEM [6],Active
O=C(O)c1cn(C2CC2)c2cc(N3CCN(C(=O)CN4CCN(c5ccc(F)c(F)c5)CC4)CC3)c(F)cc2c1=O,viability at 50 µM,HCT-116 [4],35%
same,viability at 50 µM,CCRF-CEM [5],35%
same,viability at 50 µM,MDA-MB-468 [7],35%
COc1cccc2c1C(=O)c1c(O)c3c(c(O)c1C2=O)C[C@@](O)(C(=O)CO)C[C@@H]3O[C@H]1C[C@H](N)[C@H](O)[C@H](C)O1,Activity,HCT-116 [8],Active
same,Activity,CCRF-CEM [9],Active
same,Activity,MDA-MB-468 [10],Active
O=C(O)c1cn(C2CC2)c2cc(N3CCN(C(=O)CN4CCN(C(c5ccccc5)c5ccccc5)CC4)CC3)c(F)cc2c1=O,viability at 50 µM,MDA-MB-468 [7],≤ 35%
